Reference: ChEMBL document CHEMBL1156555, “Synthesis and anti-inflammatory activity of 2-aryloxy methyl oxazolines” (Bioorg Med Chem Lett, 2008)

Legend:
Rattus norvegicus [1] = test: Antiinflammatory activity in albino rat assessed as inhibition of carrageenan-induced paw edema at 20 mg/kg, po administered 30 mins prior to challenge relative to control; type: functional
Summary of the method: (§1)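 Groups of five rats (200–230 g) were dosed orally. After 30 min, 0.2 ml of 1% carrageenan in 0.9% NaCl was injected subcutaneously into the hind-paw plantar aponeurosis. Paw volume was read by water plethysmometer before and at 3 h. % inhibition = (1 − vt/vc) × 100, using mean relative oedema changes against five carrageenan-only controls.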

Rattus norvegicus [2] = test: Antiinflammatory activity in albino rat assessed as inhibition of carrageenan-induced paw edema at 40 mg/kg, po administered 30 mins prior to challenge relative to control; type: functional; summary of the method: as §1
Rattus norvegicus [3] = test: Antiinflammatory activity in albino rat assessed as inhibition of carrageenan-induced paw edema at 80 mg/kg, po administered 30 mins prior to challenge relative to control; type: functional; summary of the method: as §1
Rattus norvegicus [4] = test: Toxic ulcerogenic effect in albino rat assessed as incidence of hyperemia at 100 mg/kg, po; type: toxicity, organism-based; parameters: dose 100 mg/kg, route oral; conditions: in vivo
Summary of the method: (§2)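 Rats (200–230 g) in groups of 10 were fasted 24 h, then given the compound orally. They were killed 5 h after dosing. Stomach and small intestine were examined under a microscope for hyperemia, epithelial shedding, petechiae, frank haemorrhage, and erosion or ulceration with or without perforation. Any of these criteria counted as ulcerogenic.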

Rattus norvegicus [5] = test: Toxic ulcerogenic effect in albino rat assessed as incidence of hyperemia at 200 mg/kg, po; type: toxicity, organism-based; parameters: dose 200 mg/kg, route oral; conditions: in vivo; summary of the method: as §2
Rattus norvegicus [6] = test: Toxic ulcerogenic effect in albino rat assessed as incidence of hyperemia at 400 mg/kg, po; type: toxicity, organism-based; parameters: dose 400 mg/kg, route oral; conditions: in vivo; summary of the method: as §2
Rattus norvegicus [7] = test: Toxic ulcerogenic effect in albino rat assessed as incidence of ulcer at 100 mg/kg, po; type: toxicity, organism-based; parameters: dose 100 mg/kg, route oral; conditions: in vivo; summary of the method: as §2
Rattus norvegicus [8] = test: Toxic ulcerogenic effect in albino rat assessed as incidence of ulcer at 200 mg/kg, po; type: toxicity, organism-based; parameters: dose 200 mg/kg, route oral; conditions: in vivo; summary of the method: as §2
Rattus norvegicus [9] = test: Toxic ulcerogenic effect in albino rat assessed as incidence of ulcer at 400 mg/kg, po; type: toxicity, organism-based; parameters: dose 400 mg/kg, route oral; conditions: in vivo; summary of the method: as §2
Oryctolagus cuniculus = species on record: Oryctolagus cuniculus; test: Inhibition of cyclooxygenase in rabbit colon microsomes assessed as reduction in conversion of arachidonic acid to PGE2 at 10 uM by liquid scintillation spectrometry relative to control
Summary of the method: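 Rabbit distal colon mucosa (2–3 g) was homogenized in 0.1 M Tris pH 8.0, and the microsomal pellet was used fresh. Microsomes were incubated with the test agent for 10 min at 37 °C in Tris-HCl pH 8.0 with 2 mM reduced glutathione, L-tryptophan and hematin. Products were separated by isocratic HPLC (150 mM orthophosphoric acid pH 3.5, 30% acetonitrile; UV 214 nm), and PGE2-co-eluting radioactivity was counted by liquid scintillation.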

Rattus norvegicus [10] = test: Antiinflammatory activity in po dosed albino rat assessed as inhibition of carrageenan-induced paw edema administered 30 mins prior to challenge; type: functional
[11] = Acute toxicity in albino rat assessed as mortality after 24 hrs; type: organism-based; conditions: in vivo, read-out: ALD50
Summary of the method: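 Albino rats (200–230 g), groups of 10, given test compounds intraperitoneally at several dose levels. Percent mortality per group recorded 24 h after dosing. ALD50 calculated from the mortality data by a previously described method.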

SMILES | inhibition in vivo at 20 mg/kg (Rattus norvegicus [1]) [%] | inhibition in vivo at 40 mg/kg (Rattus norvegicus [2]) [%] | inhibition in vivo at 80 mg/kg (Rattus norvegicus [3]) [%] | Activity (Rattus norvegicus [4]) [%] | Activity (Rattus norvegicus [5]) [%] | Activity (Rattus norvegicus [6]) [%] | Activity (Rattus norvegicus [7]) [%] | Activity (Rattus norvegicus [8]) [%] | Activity (Rattus norvegicus [9]) [%] | inhibition (Oryctolagus cuniculus) [%] | ED50 (Rattus norvegicus [10]) [mg/kg] | LD50 at 24 h [11] [mg/kg]
O=[N+]([O-])c1ccccc1OCC1=NCCO1 | 20.5 | 35.5 | 50.5 | 30 | 55 | 90 | 20 | 25 | 45 | 30 | 70.1 | > 1000
Cc1cc(OCC2=NCCO2)ccc1Cl | 22.2 | 45.4 | 77.1 | 50 | 70 | 100 | 20 | 30 | 40 | 87 | 60.2 | > 1000
Fc1ccc(OCC2=NCCO2)cc1 | 18.5 | 30.2 | 40.5 | 25 | 40 | 50 | 50 | 25 | 75 |  | 75.5 | > 1000
Clc1ccccc1OCC1=NCCO1 | 13.7 | 22.2 | 45.5 | 20 | 40 | 60 | 40 | 30 | 80 |  | 77.5 | > 1000
O=[N+]([O-])c1cccc(OCC2=NCCO2)c1 | 15.5 | 29.4 | 46.5 | 20 | 35 | 55 | 45 | 30 | 80 |  | 75.5 | > 1000
CCCCC1C(=O)N(c2ccccc2)N(c2ccccc2)C1=O [PHENYLBUTAZONE] | 31.3 | 35.5 | 57.2 | 30 | 60 | 90 | 30 | 60 | 90 | 60 |  | 
CC(=O)Oc1ccccc1C(=O)O [ASPIRIN] | 30.4 | 35.5 | 59.6 | 30 | 60 | 90 | 80 | 90 | 90 | 65 |  | 
Clc1ccc(OCC2=NCCO2)cc1 | 30.3 | 48.2 | 94.1 | 30 | 60 | 90 | 10 | 20 | 12 |  | 51.2 | > 1000
Brc1ccccc1OCC1=NCCO1 | 20.1 | 29.1 | 62.8 | 70 | 90 | 100 | 10 | 20 | 40 | 40 | 62.5 | > 1000
O=[N+]([O-])c1ccc(OCC2=NCCO2)cc1 | 29.2 | 30.4 | 77.1 | 50 | 70 | 100 | 10 | 15 | 20 | 85 | 60.5 | > 1000
Cc1ccccc1OCC1=NCCO1 | 3.1 | 29.5 | 55.3 | 40 | 60 | 100 | 10 | 20 | 40 | 20 | 78.3 | > 1000
Fc1ccccc1OCC1=NCCO1 | 20.6 | 30.5 | 60.1 | 40 | 60 | 80 | 10 | 15 | 20 | 65 | 76.2 | > 1000
Brc1ccc(OCC2=NCCO2)cc1 | 35.5 | 48.5 | 60.1 | 60 | 80 | 100 | 5 | 10 | 15 | 60 | 65.5 | > 1000
Cc1cccc(OCC2=NCCO2)c1 | 16.6 | 44.6 | 64.1 | 50 | 70 | 90 | 15 | 20 | 25 | 70 | 76.2 | > 1000
COc1ccc(OCC2=NCCO2)cc1 | 16.6 | 33.2 | 64.1 | 50 | 70 | 90 | 5 | 10 | 15 | 70 | 77.2 | > 1000
Cc1ccc(OCC2=NCCO2)c(C)c1 | 31.4 | 46.5 | 85.5 | 25 | 50 | 75 | 15 | 25 | 18 |  | 57.3 | > 1000
